Reference: ChEMBL document CHEMBL3352498, “Membrane active phenylalanine conjugated lipophilic norspermidine derivatives with selective antibacterial activity” (J Med Chem, 2014)
Activity calls are given as the source filed them. The rule behind the calls is not given here.

What was measured:
[1] = tested on: Staphylococcus aureus; experiment: Antimicrobial activity against Staphylococcus aureus MTCC 737 assessed as leakage of K+ at 12 times MIC using PBFI-AM by fluorescence spectroscopy; type: functional, organism-based
[2] = tested on: Enterococcus faecium; experiment: Antimicrobial activity against Enterococcus faecium ATCC 19634 after 24 hrs by broth microdilution method; type: functional; settings: ATCC 19634, 24 h
[3] = tested on: Escherichia coli; experiment: Antimicrobial activity against Escherichia coli MTCC 443 assessed as membrane permeabilization at 12 times MIC by propidium iodide staining method; type: functional, organism-based
[4] = tested on: Klebsiella pneumoniae; experiment: Antimicrobial activity against beta-lactam-resistant Klebsiella pneumoniae ATCC 700603 after 24 hrs by broth microdilution method; type: functional; settings: ATCC 700603, 24 h
Summary of the method: (§1)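 Broth microdilution per CLSI, 24 h at 37 °C. Inoculum is a 6 h 37 °C culture diluted to ~10^5 CFU/mL (yeast–dextrose broth for MRSA and K. pneumoniae). 50 μL of 2-fold dilutions in water plus 150 μL bacteria. Read by OD600, triplicates, run at least twice. MIC is taken from a sigmoidal fit as the point where OD equals the bacteria-free control.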

[5] = Hemolytic activity in human erythrocytes after 1 hr by spectrophotometry; type: ADME, cell-based, Erythrocyte
Summary of the method: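 Fresh heparinised human erythrocytes suspended to 5 vol % in PBS pH 7.4, mixed with serially diluted compound, 1 h at 37 °C; no-compound and 1 vol % Triton X-100 controls. Supernatant A540 after centrifugation gave % hemolysis; triplicates averaged, sigmoidal fit gave HC50.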

[6] = tested on: Escherichia coli; experiment: Antimicrobial activity against Escherichia coli MTCC 443 assessed as leakage of K+ at 12 times MIC using PBFI-AM by fluorescence spectroscopy; type: functional, organism-based
[7] = tested on: Enterococcus faecium; experiment: Antimicrobial activity against vancomycin-resistant Enterococcus faecium ATCC 51559 after 24 hrs by broth microdilution method; type: functional; settings: ATCC 51559, 24 h; summary of the method: as §1
[8] = tested on: Staphylococcus aureus; experiment: Antimicrobial activity against Staphylococcus aureus MTCC 737 assessed as membrane depolarization at 12 times MIC using DiSC3 by fluorescence spectroscopy; type: functional, organism-based
Summary of the method: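 Mid-log S. aureus washed and resuspended in 5 mM HEPES, 5 mM glucose, 100 mM KCl (1:1:1); 2 μM DiSC3(5) added, 20 min preincubation.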

[9] = tested on: Staphylococcus aureus; experiment: Bactericidal activity against Staphylococcus aureus MTCC 737 assessed as log reduction in CFU/ml at 6 times MIC by time-kill assay relative to control; type: functional
[10] = tested on: Staphylococcus aureus; experiment: Antimicrobial activity against Staphylococcus aureus MTCC 737 assessed as membrane permeabilization at 12 times MIC by propidium iodide staining method; type: functional, organism-based
[11] = Critical micelle concentration of the compound; type: ADME
Summary of the method: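 Static light scattering at 90° (excitation and emission 400 nm) on compound dissolved at 500 μg/mL in yeast–dextrose broth at room temperature, measured over successive dilutions; cmc taken from the inflection point where intensity rises steeply then falls after a local maximum.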

[12] = tested on: Escherichia coli; experiment: Antimicrobial activity against Escherichia coli MTCC 443 after 24 hrs by broth microdilution method; type: functional; settings: MTCC 443, 24 h
Summary of the method: (§2)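 Broth microdilution per CLSI: 6 h cultures (37 °C) diluted to ~10^5 CFU/mL; 2-fold serial dilutions in sterile water added to bacteria; 24 h at 37 °C; OD600 read. Triplicates, experiment done at least twice; mean OD vs concentration fitted sigmoidally, MIC taken where OD matched the no-bacteria control. E. coli grown in LB broth, S. aureus in yeast–dextrose broth.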

[13] = tested on: Staphylococcus aureus; experiment: Ratio of MIC for Staphylococcus aureus MTCC 737 after 2 hrs in presence of 50% human plasma to MIC for Staphylococcus aureus MTCC 737 after 2 hrs; type: functional
Summary of the method: (§3)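 Compound mixed 1:1 with fresh human plasma (50% plasma) and held at 37 °C; at 0, 2, 4, 6, 12 and 24 h aliquots were diluted 2-fold in 0.9% saline.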

[14] = tested on: Staphylococcus aureus; experiment: Antimicrobial activity against methicillin-resistant Staphylococcus aureus ATCC 33591 after 24 hrs by broth microdilution method; type: functional; settings: ATCC 33591, 24 h; summary of the method: as §1
[15] = tested on: Staphylococcus aureus; experiment: Ratio of MIC for Staphylococcus aureus MTCC 737 after 4 hrs in presence of 50% human plasma to MIC for Staphylococcus aureus MTCC 737 after 4 hrs; type: functional; summary of the method: as §3
[16] = tested on: Staphylococcus aureus; experiment: Antimicrobial activity against Staphylococcus aureus MTCC 737 after 24 hrs by broth microdilution method; type: functional; settings: MTCC 737, 24 h; summary of the method: as §2

Row | SMILES | Activity [1] | MIC [2] | Activity [3] | MIC [4] | HC50 at 1 h [5] | Activity [6] | MIC [7] | Activity [8] | FC [9] | Activity [10] | CMC [11] | MIC [12] | fold change (FC) [13] | MIC [14] | fold change (FC) [15] | MIC [16]
1 | CCCCCCCCCCCC(=O)N(CCCNC(=O)[C@@H](N)Cc1ccccc1)CCCNC(=O)[C@@H](N)Cc1ccccc1.O=C(O)C(F)(F)F.O=C(O)C(F)(F)F | Active | 4 µg/mL | Active | 8 µg/mL | 171 µg/mL | Active | 2.3 µg/mL | Active | 3 | Active | 40 µg/mL | 10 µg/mL | 2 | 3.3 µg/mL | 4 | 3.6 µg/mL
2 | CCCCCCCCCCCCCCCCCC(=O)N(CCCNC(=O)[C@@H](N)Cc1ccccc1)CCCNC(=O)[C@@H](N)Cc1ccccc1.O=C(O)C(F)(F)F.O=C(O)C(F)(F)F |  | 10 µg/mL |  | 87 µg/mL | 65 µg/mL |  | 2.9 µg/mL |  |  |  | 20 µg/mL | 248 µg/mL |  | 5.2 µg/mL |  | 11 µg/mL
3 | CCCCCCCCCCCCCC(=O)N(CCCN)CCCN.O=C(O)C(F)(F)F.O=C(O)C(F)(F)F |  | 27 µg/mL |  | 47 µg/mL | 72 µg/mL |  | 23 µg/mL |  |  |  |  | 28 µg/mL |  | 15 µg/mL |  | 18 µg/mL
4 | CCCCCCCCCCCCCCCC(=O)N(CCCNC(=O)[C@@H](N)Cc1ccccc1)CCCNC(=O)[C@@H](N)Cc1ccccc1.O=C(O)C(F)(F)F.O=C(O)C(F)(F)F |  | 7.6 µg/mL |  | 62 µg/mL | 74 µg/mL |  | 2.7 µg/mL |  |  |  |  | 227 µg/mL |  | 4.6 µg/mL |  | 9 µg/mL
5 | N[C@@H](Cc1ccccc1)C(=O)NCCCNCCCNC(=O)[C@@H](N)Cc1ccccc1.O=C(O)C(F)(F)F.O=C(O)C(F)(F)F.O=C(O)C(F)(F)F |  | > 250 µg/mL |  | > 250 µg/mL |  |  | > 250 µg/mL |  |  |  |  | > 250 µg/mL |  |  |  | > 250 µg/mL
6 | CCCCCCCCCCCCCC(=O)N(CCCNC(=O)[C@@H](N)Cc1ccccc1)CCCNC(=O)[C@@H](N)Cc1ccccc1.O=C(O)C(F)(F)F.O=C(O)C(F)(F)F |  | 4.5 µg/mL |  | 16 µg/mL | 124 µg/mL |  | 2.4 µg/mL |  |  |  |  | 14 µg/mL |  | 4.1 µg/mL |  | 6 µg/mL
7 | CCCCCCCCCC(=O)N(CCCN)CCCN.O=C(O)C(F)(F)F.O=C(O)C(F)(F)F |  | > 250 µg/mL |  | > 250 µg/mL | > 500 µg/mL |  | 250 µg/mL |  |  |  |  | 231 µg/mL |  | 137 µg/mL |  | 240 µg/mL
8 | N[C@@H](Cc1ccccc1)C(=O)NCCCN(CCCNC(=O)[C@@H](N)Cc1ccccc1)C(=O)Cc1cccc2ccccc12.O=C(O)C(F)(F)F.O=C(O)C(F)(F)F |  | > 250 µg/mL |  | > 250 µg/mL |  |  | > 250 µg/mL |  |  |  |  | > 250 µg/mL |  |  |  | > 250 µg/mL
